Tests used:
Assay type in all cases: functional
LOX IMVI [1] = assay: Antiproliferative activity against human LOXIMVI cells assessed as cell growth at 10 uM; conditions: read-out: Activity
Summary of the method: (§1)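 NCI 60 cell line panel, single-dose screen (10^-5 M) run by the developmental therapeutics program protocol. Results are given as growth percent of treated cells relative to untreated control cells for each line.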

ACHN [2] = assay: Growth inhibition of human ACHN cells
Summary of the method: (§2)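 NCI 60 cancer cell line screen run per the Developmental Therapeutics Program protocol. Dose–response curves were plotted against log10 drug concentration for each cell line within its subpanel, and mean graph midpoint values were calculated.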

HCT-116 [3] = assay: Antiproliferative activity against human HCT116 cells assessed as cell growth at 10 uM; conditions: read-out: Activity; summary of the method: as §1
786-0 = assay: Growth inhibition of human 786-0 cells; summary of the method: as §2
SF-539 = assay: Growth inhibition of human SF539 cells
Summary of the method: (§3)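 Assayed in the NCI 60 human cancer cell line panel under the Developmental Therapeutics Program protocol. For each line, dose–response curves were plotted against log10 drug concentration. In the one-dose screen at 10^-5 M, growth was given as percent of untreated control cells, and mean graph midpoint values were averaged.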

UO-31 = assay: Growth inhibition of human UO31 cells; summary of the method: as §3
HOP-62 = assay: Growth inhibition of human HOP62 cells; summary of the method: as §2
SN12C = assay: Antiproliferative activity against human SN12C cells assessed as cell growth at 10 uM; conditions: read-out: Activity; summary of the method: as §1
SK-MEL-5 = assay: Antiproliferative activity against human SK-MEL-5 cells assessed as cell growth at 10 uM; conditions: read-out: Activity; summary of the method: as §1
UACC-257 = assay: Antiproliferative activity against human UACC257 cells assessed as cell growth at 10 uM; conditions: read-out: Activity
Summary of the method: (§4)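 NCI 60 cell line panel, single dose (10^-5 M), run per the Developmental Therapeutics Program protocol (one dose mean graph). Each result is the growth percentage of treated cells relative to untreated control cells.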

[4] = Cytotoxicity against human H1299 cells at 100 uM after 48 hrs by MTT assay; conditions: NCI-H1299, 48 h
Summary of the method: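 H1299 non-small cell lung cancer cells were grown in RPMI 1640 with 10% FBS, penicillin and streptomycin at 37 °C under 5% CO2. About 2 × 10³ cells per well were seeded and left 24 h. Compounds were dissolved fresh in DMSO, diluted into complete medium and applied for 48 h. MTT was then added for 4 h at 37 °C, followed by lysis buffer (20% SDS, 50% DMF) for 16 h, and absorbance was read at 550 nm.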

ACHN [5] = assay: Antiproliferative activity against human ACHN cells assessed as cell growth at 10 uM; conditions: read-out: Activity; summary of the method: as §1
U-251 = assay: Growth inhibition of human U251 cells; summary of the method: as §3
SR = assay: Antiproliferative activity against human SR cells assessed as cell growth at 10 uM; conditions: read-out: Activity; summary of the method: as §4
BT-549 = assay: Growth inhibition of human BT549 cells; summary of the method: as §2
CAKI-1 [6] = assay: Growth inhibition of human Caki1 cells; summary of the method: as §2
KM12 = assay: Growth inhibition of human KM12 cells; summary of the method: as §2
A549 = assay: Antiproliferative activity against human A549 cells assessed as cell growth at 10 uM; conditions: read-out: Activity; summary of the method: as §1
[7] = Growth inhibition of human […] cells; summary of the method: as §3
LOX IMVI [8] = assay: Growth inhibition of human LOXIMVI cells; summary of the method: as §2
HOP-92 = assay: Growth inhibition of human HOP92 cells; summary of the method: as §2
SF-268 = assay: Antiproliferative activity against human SF268 cells assessed as cell growth at 10 uM; conditions: read-out: Activity; summary of the method: as §1
[9] = Antiproliferative activity against human RPMI8266 cells assessed as cell growth at 10 uM; conditions: read-out: Activity; summary of the method: as §1
NCI-H522 [10] = assay: Antiproliferative activity against human NCI-H522 cells assessed as cell growth at 10 uM; conditions: read-out: Activity; summary of the method: as §1
PC-3 = assay: Growth inhibition of human PC3 cells; summary of the method: as §3
[11] = Growth inhibition of human Hs 578T cells; summary of the method: as §2
TK-10 = assay: Growth inhibition of human TK10 cells; summary of the method: as §3
HL-60(TB) = assay: Antiproliferative activity against human HL-60(TB) cells assessed as cell growth at 10 uM; conditions: read-out: Activity
Summary of the method: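 NCI Developmental Therapeutics Program 60-cell-line one-dose screen at 10^-5 M. Readout is growth percentage of treated cells relative to untreated control cells.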

T47D = assay: Antiproliferative activity against human T47D cells assessed as cell growth at 10 uM; conditions: read-out: Activity; summary of the method: as §4
HCT-116 [12] = assay: Growth inhibition of human HCT116 cells; summary of the method: as §2
A498 = assay: Antiproliferative activity against human A498 cells assessed as cell growth at 10 uM; conditions: read-out: Activity; summary of the method: as §1
RXF 393 [13] = assay: Growth inhibition of human RXF393 cells; summary of the method: as §3
OVCAR-4 = assay: Growth inhibition of human OVCAR4 cells; summary of the method: as §2
OVCAR-3 = assay: Growth inhibition of human OVCAR-3 cells; summary of the method: as §2
EKVX = assay: Growth inhibition of human EKVX cells; summary of the method: as §2
Malme-3M = assay: Antiproliferative activity against human MALME-3M cells assessed as cell growth at 10 uM; conditions: read-out: Activity; summary of the method: as §1
NCI-H522 [14] = assay: Growth inhibition of human NCI-H522 cells; summary of the method: as §2
OVCAR-8 = assay: Antiproliferative activity against human OVCAR8 cells assessed as cell growth at 10 uM; conditions: read-out: Activity; summary of the method: as §1
SK-OV-3 = assay: Growth inhibition of human SKOV3 cells; summary of the method: as §3
CAKI-1 [15] = assay: Antiproliferative activity against human Caki1 cells assessed as cell growth at 10 uM; conditions: read-out: Activity; summary of the method: as §1
RXF 393 [16] = assay: Antiproliferative activity against human RXF393 cells assessed as cell growth at 10 uM; conditions: read-out: Activity; summary of the method: as §1
[17] = read-out: LC50 (the source's name)

## CCc1nc2ccc3c(c2[nH]1)C(=O)c1ccccc1C3=O
LOX IMVI [1]
  growth at 10 µM: 40%
ACHN [2]
  GI50: 3.29 µM
  TGI: > 100 µM
ACHN [2]; [17]
  CC50: > 100 µM
HCT-116 [3]
  growth at 10 µM: 47.6%
786-0
  GI50: 43.6 µM
  TGI: > 100 µM
786-0; [17]
  CC50: > 100 µM
SF-539
  GI50: 11.7 µM
  TGI: > 100 µM
SF-539; [17]
  CC50: > 100 µM
UO-31
  GI50: 1.33 µM
  TGI: > 100 µM
UO-31; [17]
  CC50: > 100 µM
HOP-62
  GI50: 32.2 µM
  TGI: > 100 µM
HOP-62; [17]
  CC50: > 100 µM
SN12C
  growth at 10 µM: 68.5%
SK-MEL-5
  growth at 10 µM: 60.8%
UACC-257
  growth at 10 µM: 39.7%
[4]
  viability at 100 µM: 37%
ACHN [5]
  growth at 10 µM: 25%
U-251
  GI50: 16.3 µM
  TGI: > 100 µM
U-251; [17]
  CC50: > 100 µM
SR
  growth at 10 µM: 52.5%
BT-549
  GI50: 9.3 µM
  TGI: > 100 µM
CAKI-1 [6]
  GI50: 1.17 µM
  TGI: > 100 µM
CAKI-1 [6]; [17]
  CC50: > 100 µM
KM12
  GI50: 7.69 µM
  TGI: > 100 µM
KM12; [17]
  CC50: > 100 µM
A549
  growth at 10 µM: 68.2%
[7]
  GI50: 4.16 µM
  TGI: > 100 µM
[7]; [17]
  CC50: > 100 µM
LOX IMVI [8]
  GI50: 4.56 µM
  TGI: > 100 µM
LOX IMVI [8]; [17]
  CC50: > 100 µM
HOP-92
  GI50: 9.84 µM
  TGI: 7.58 µM
HOP-92; [17]
  CC50: > 100 µM
SF-268
  growth at 10 µM: 80.4%
[9]
  growth at 10 µM: 56.2%
NCI-H522 [10]
  growth at 10 µM: 41.5%
PC-3
  GI50: 28.2 µM
  TGI: > 100 µM
PC-3; [17]
  CC50: > 100 µM
[11]
  GI50: > 100 µM
  TGI: > 100 µM
TK-10
  GI50: 12.1 µM
  TGI: > 100 µM
TK-10; [17]
  CC50: > 100 µM
HL-60(TB)
  growth at 10 µM: 41.8%
T47D
  growth at 10 µM: 63%
HCT-116 [12]
  GI50: 5.9 µM
  TGI: > 100 µM
HCT-116 [12]; [17]
  CC50: > 100 µM
A498
  growth at 10 µM: 28.9%
RXF 393 [13]
  GI50: 6.95 µM
  TGI: > 100 µM
RXF 393 [13]; [17]
  CC50: > 100 µM
OVCAR-4
  GI50: 25.7 µM
  TGI: > 100 µM
OVCAR-4; [17]
  CC50: > 100 µM
OVCAR-3
  GI50: 16.5 µM
  TGI: > 100 µM
OVCAR-3; [17]
  CC50: > 100 µM
EKVX
  GI50: 4.6 µM
  TGI: > 100 µM
EKVX; [17]
  CC50: > 100 µM
Malme-3M
  growth at 10 µM: 56.9%
NCI-H522 [14]
  GI50: 28.3 µM
  TGI: > 100 µM
NCI-H522 [14]; [17]
  CC50: > 100 µM
OVCAR-8
  growth at 10 µM: 72.9%
SK-OV-3
  GI50: 2.59 µM
  TGI: > 100 µM
SK-OV-3; [17]
  CC50: > 100 µM

## CN(C)c1ccc(-c2nc3ccc4c(c3[nH]2)C(=O)c2ccccc2C4=O)cc1
LOX IMVI [1]
  growth at 10 µM: 90.5%
HCT-116 [3]
  growth at 10 µM: 100%
SN12C
  growth at 10 µM: 94.5%
SK-MEL-5
  growth at 10 µM: 93.8%
CAKI-1 [15]
  growth at 10 µM: 108%
UACC-257
  growth at 10 µM: 103%
[4]
  viability at 100 µM: 22%
ACHN [5]
  growth at 10 µM: 96.2%
SR
  growth at 10 µM: 118%
A549
  growth at 10 µM: 113%
SF-268
  growth at 10 µM: 95.4%
[9]
  growth at 10 µM: 78.4%
NCI-H522 [10]
  growth at 10 µM: 87.1%
HL-60(TB)
  growth at 10 µM: 89.7%
T47D
  growth at 10 µM: 119%
A498
  growth at 10 µM: 86.1%
Malme-3M
  growth at 10 µM: 110%
OVCAR-8
  growth at 10 µM: 111%

## N#Cc1ccc(-c2nc3ccc4c(c3[nH]2)C(=O)c2ccccc2C4=O)cc1
RXF 393 [16]
  growth at 10 µM: 117%
LOX IMVI [1]
  growth at 10 µM: 101%
HCT-116 [3]
  growth at 10 µM: 79.8%
SN12C
  growth at 10 µM: 105%
SK-MEL-5
  growth at 10 µM: 103%
CAKI-1 [15]
  growth at 10 µM: 110%
UACC-257
  growth at 10 µM: 105%
[4]
  viability at 100 µM: 19%
ACHN [5]
  growth at 10 µM: 111%
SR
  growth at 10 µM: 84.1%
A549
  growth at 10 µM: 106%
SF-268
  growth at 10 µM: 99.2%
[9]
  growth at 10 µM: 114%
NCI-H522 [10]
  growth at 10 µM: 141%
HL-60(TB)
  growth at 10 µM: 145%
T47D
  growth at 10 µM: 85.1%
A498
  growth at 10 µM: 96.2%
Malme-3M
  growth at 10 µM: 201%
OVCAR-8
  growth at 10 µM: 98.9%

## COc1cc(-c2nc3ccc4c(c3[nH]2)C(=O)c2ccccc2C4=O)ccc1O
LOX IMVI [1]
  growth at 10 µM: 109%
HCT-116 [3]
  growth at 10 µM: 90.4%
SN12C
  growth at 10 µM: 102%
SK-MEL-5
  growth at 10 µM: 88.1%
CAKI-1 [15]
  growth at 10 µM: 134%
[4]
  viability at 100 µM: 38%
ACHN [5]
  growth at 10 µM: 100%
SR
  growth at 10 µM: 73.9%
A549
  growth at 10 µM: 97.9%
SF-268
  growth at 10 µM: 107%
[9]
  growth at 10 µM: 81%
NCI-H522 [10]
  growth at 10 µM: 71.5%
HL-60(TB)
  growth at 10 µM: 123%
T47D
  growth at 10 µM: 83.9%
A498
  growth at 10 µM: 122%
Malme-3M
  growth at 10 µM: 107%
OVCAR-8
  growth at 10 µM: 93.4%

— ChEMBL document CHEMBL1152649, “Synthesis, cytotoxicity and human telomerase inhibition activities of a series of 1,2-heteroannelated anthraquinones and anthra[1,2-d]imidazole-6,11-dione homologues” (2009)
